Reference: ChEMBL document CHEMBL1152220, “Discovery of a highly orally bioavailable c-5-[6-(4-Methanesulfonyloxyphenyl)hexyl]-2-methyl-1,3-dioxane-r-2-carboxylic acid as a potent hypoglycemic and hypolipidemic agent” (Bioorg Med Chem Lett, 2008)
Calls of active or inactive are those of the source. The rule behind the calls is not given here.

Key:
[1] = Tmax in Wistar rat at 30 mg/kg, po; assay type: ADME, organism-based; parameters: dose 30 mg/kg, route oral; conditions: in vivo
[2] = Half life in Wistar rat at 30 mg/kg, po; assay type: ADME, organism-based; parameters: dose 30 mg/kg, route oral; conditions: in vivo
Rattus norvegicus [3] = assay: Hypolipidemic activity in high cholesterol fed Sprague-Dawley rat assessed as reduction of LDL-C level at 3 mg/kg/day for 4 days relative to control; parameters: scale not given: the % may be the effect or the level left
Rattus norvegicus [4] = assay: (§1) AUC (0 to infinity) in Wistar rat at 30 mg/kg, po; assay type: ADME, organism-based, Plasma; parameters: time infinity, dose 30 mg/kg, route oral; conditions: in vivo
Rattus norvegicus [5] = assay: Hypolipidemic activity in high cholesterol fed Sprague-Dawley rat assessed as reduction of total cholesterol level at 3 mg/kg/day for 4 days relative to control; parameters: scale not given: the % may be the effect or the level left
Rattus norvegicus [6] = assay: Hypolipidemic activity in high cholesterol fed Sprague-Dawley rat assessed as reduction of triglyceride level at 3 mg/kg/day for 4 days relative to control; parameters: scale not given: the % may be the effect or the level left
[7] = biological target: T1, Peroxisome proliferator-activated receptor gamma (Homo sapiens, UniProt P37231); assay: (§2) Agonist activity at human PPARgamma ligand binding domain expressed in human HepG2 cells co-transfected with PPRE3-TK-luc assessed as induction of beta-galactosidase activity by transactivation assay; assay type: cell-based
T1 sequence (P37231 whole entry): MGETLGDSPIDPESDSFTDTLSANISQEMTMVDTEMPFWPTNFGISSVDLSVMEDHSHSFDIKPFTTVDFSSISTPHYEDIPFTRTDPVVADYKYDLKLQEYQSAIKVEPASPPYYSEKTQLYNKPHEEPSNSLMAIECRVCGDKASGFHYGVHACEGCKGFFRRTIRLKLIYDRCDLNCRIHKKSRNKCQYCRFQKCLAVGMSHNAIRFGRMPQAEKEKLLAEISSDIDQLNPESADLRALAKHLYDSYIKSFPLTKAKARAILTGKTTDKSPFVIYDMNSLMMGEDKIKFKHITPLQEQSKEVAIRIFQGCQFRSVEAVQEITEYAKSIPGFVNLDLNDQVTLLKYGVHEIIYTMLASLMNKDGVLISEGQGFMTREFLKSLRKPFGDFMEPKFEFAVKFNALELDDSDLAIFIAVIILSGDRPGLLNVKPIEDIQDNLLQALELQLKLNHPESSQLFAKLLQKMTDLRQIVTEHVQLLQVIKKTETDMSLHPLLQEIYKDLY
Procedure, shortened: (§3)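 HepG2 cells were transfected with a pSG5 vector carrying hPPARα or hPPARγ cDNA and cotransfected with PPRE3-TK-luc. Firefly luciferase was measured with a commercial assay, and β-galactosidase was read on an ELISA reader. Activity is expressed as fold induction. Single-point testing was at 10 µM for hPPARα and 0.2 µM for hPPARγ, with EC50 given elsewhere.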

Mus musculus [8] = assay: Hypoglycemic activity in db/db mouse assessed as reduction of plasma glucose level at 3 mg/kg/day for 6 days relative to control; assay type: functional; parameters: scale not given: the % may be the effect or the level left
Procedure, shortened: (§4)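 Male db/db mice aged 6–8 weeks were dosed daily for 6 days. Plasma glucose and triglycerides were measured, and results are reported as % change relative to vehicle-treated controls.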

Mus musculus [9] = assay: Hypolipidemic activity in db/db mouse assessed as reduction of triglyceride level at 3 mg/kg/day for 6 days relative to control; assay type: functional; parameters: scale not given: the % may be the effect or the level left; procedure, shortened: as §4
Rattus norvegicus [10] = assay: (§5) Cmax in Wistar rat at 30 mg/kg, po; assay type: ADME, organism-based; parameters: dose 30 mg/kg, route oral; conditions: in vivo
Mus musculus [11] = assay: Reduction of triglyceride level in Swiss albino mouse serum at 10 mg/kg/day, po for 6 days relative to control; assay type: functional; parameters: scale not given: the % may be the effect or the level left
Procedure, shortened: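 Male Swiss albino mice aged 6–8 weeks were dosed orally at 10 mg/kg/day for 6 days. Serum triglyceride is reported as % change relative to vehicle controls, as the mean of n = 6.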

Rattus norvegicus [12] = assay: Hypolipidemic activity in high cholesterol fed Sprague-Dawley rat assessed as effect on HDL-C level at 3 mg/kg/day for 4 days relative to control
[13] = biological target: T2, Peroxisome proliferator-activated receptor alpha (Homo sapiens) (UniProt Q07869); assay: Agonist activity at human PPARalpha ligand binding domain expressed in human HepG2 cells co-transfected with PPRE3-TK-luc assessed as induction of beta-galactosidase activity at 10 uM by transactivation assay; assay type: cell-based; procedure, shortened: as §3
T2 sequence (whole entry): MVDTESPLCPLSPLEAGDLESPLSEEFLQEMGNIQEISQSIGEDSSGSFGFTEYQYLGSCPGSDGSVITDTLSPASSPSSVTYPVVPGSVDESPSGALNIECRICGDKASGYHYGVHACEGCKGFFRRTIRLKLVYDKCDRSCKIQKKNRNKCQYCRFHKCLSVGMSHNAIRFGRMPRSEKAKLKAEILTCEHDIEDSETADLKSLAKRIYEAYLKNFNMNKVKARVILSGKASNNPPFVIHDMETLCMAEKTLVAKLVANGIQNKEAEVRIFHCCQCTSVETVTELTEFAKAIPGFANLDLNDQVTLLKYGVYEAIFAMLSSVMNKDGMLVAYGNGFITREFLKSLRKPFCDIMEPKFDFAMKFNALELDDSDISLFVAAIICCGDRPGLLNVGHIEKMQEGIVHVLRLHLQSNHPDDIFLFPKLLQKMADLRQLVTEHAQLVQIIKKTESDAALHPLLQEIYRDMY

[14] = biological target: T3, Peroxisome proliferator-activated receptor gamma (Homo sapiens) (UniProt P37231); assay: as §2; assay type: cell-based; procedure, shortened: as §3
T3 sequence (whole entry): T1 sequence (P37231 whole entry)

[15] = biological target: T4, Peroxisome proliferator-activated receptor alpha (Homo sapiens, UniProt Q07869); assay: Agonist activity at human PPARalpha ligand binding domain expressed in human HepG2 cells co-transfected with PPRE3-TK-luc assessed as induction of beta-galactosidase activity by transactivation assay; assay type: cell-based
T4 sequence (Q07869 whole entry): T2 sequence (whole entry)
Procedure, shortened: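 HepG2 cells were transfected with a pSG5 vector carrying hPPARα or hPPARγ cDNA and cotransfected with PPRE3-TK-luc. Firefly luciferase was measured with a commercial assay, and β-galactosidase was read on an ELISA reader. Activity is expressed as fold induction.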

[16] = as §1; assay type: ADME, organism-based, Plasma; parameters: time infinity, dose 30 mg/kg, route oral; conditions: Wistar, plasma
[17] = as §5; assay type: ADME, organism-based; parameters: dose 30 mg/kg, route oral; conditions: Wistar, in vivo

Cc1ccc(-c2nc(CCCC[C@H]3CO[C@@](C)(C(=O)O)OC3)c(C)o2)cc1
Tmax [1]: 0.67 h | half-life [2]: 1.5 h | Activity (Rattus norvegicus [3]): -68% | AUC (Rattus norvegicus [4]): 99 µg·h/mL | Activity (Rattus norvegicus [5]): -49% | Activity (Rattus norvegicus [6]): -54% | EC50 [7]: 7 µM | Activity (Mus musculus [8]): -44% | Activity (Mus musculus [9]): -54% | Cmax (Rattus norvegicus [10]): 41 µg/mL | Activity (Mus musculus [11]): -67% | Activity (Rattus norvegicus [12]): 88%

CS(=O)(=O)Oc1ccc(CCCC[C@H]2CO[C@@](C)(C(=O)O)OC2)cc1
fold change (FC) [13]: 3 | Activity [14]: inactive | EC50 [15]: 20 µM | Activity (Mus musculus [11]): -32%

CS(=O)(=O)c1ccc(CCCC[C@H]2CO[C@@](C)(C(=O)O)OC2)cc1
fold change (FC) [13]: 1 | Activity (Mus musculus [11]): -7%

C[C@]1(C(=O)O)OC[C@@H](CCCCc2ccc(Cl)cc2)CO1
fold change (FC) [13]: 2.6 | Activity (Mus musculus [11]): -10%

CCO[C@@H](Cc1ccc(OCCc2ccc(OS(C)(=O)=O)cc2)cc1)C(=O)O [TESAGLITAZAR]
Activity (Rattus norvegicus [3]): -31% | Activity (Rattus norvegicus [5]): -59% | Activity (Rattus norvegicus [6]): -51% | EC50 [7]: 0.013 µM | Activity (Mus musculus [8]): -54% | Activity (Mus musculus [9]): -60% | EC50 [15]: 0.82 µM | Activity (Mus musculus [11]): -79% | Activity (Rattus norvegicus [12]): 18%

CSc1ccc(CCCC[C@H]2CO[C@@](C)(C(=O)O)OC2)cc1
fold change (FC) [13]: 4 | Activity (Mus musculus [11]): -14%

C[C@]1(C(=O)O)OC[C@@H](CCCCc2ccc(F)cc2)CO1
fold change (FC) [13]: 2.3 | Activity (Mus musculus [11]): -9%

CS(=O)(=O)Oc1ccc(CCCCC[C@H]2CO[C@@](C)(C(=O)O)OC2)cc1
Activity [14]: inactive | EC50 [15]: 2.5 µM | Activity (Mus musculus [11]): -28%

Cc1ccc(CCCC[C@H]2CO[C@@](C)(C(=O)O)OC2)cc1
fold change (FC) [13]: 3.2 | Activity (Mus musculus [11]): -22%

COc1ccc(CCCC[C@H]2CO[C@@](C)(C(=O)O)OC2)cc1
fold change (FC) [13]: 2.5 | Activity (Mus musculus [11]): -11%

Cc1cccc(Nc2cc(Cl)nc(SCC(=O)O)n2)c1C
fold change (FC) [13]: 3.3

C[C@]1(C(=O)O)OC[C@@H](CCCCc2ccc(OCc3ccccc3)cc2)CO1
fold change (FC) [13]: 2.3 | Activity (Mus musculus [11]): -25%

C[C@]1(C(=O)O)OC[C@@H](CCCCc2ccc(O)cc2)CO1
fold change (FC) [13]: 1.2 | Activity (Mus musculus [11]): -15%

C[S+]([O-])c1ccc(CCCC[C@H]2CO[C@@](C)(C(=O)O)OC2)cc1 (stereo not given in full)
fold change (FC) [13]: 2 | Activity (Mus musculus [11]): -12%

CS(=O)(=O)Oc1ccc(CCCCCC[C@H]2CO[C@@](C)(C(=O)O)OC2)cc1
Tmax [1]: 4 h | half-life [2]: 12 h | Activity (Rattus norvegicus [3]): -46% | AUC(0-inf) [16]: 1490 µg·h/mL | Activity (Rattus norvegicus [5]): -56% | Activity (Rattus norvegicus [6]): -63% | EC50 [7]: 15 µM | Activity (Mus musculus [8]): -53% | Activity (Mus musculus [9]): -50% | Cmax [17]: 127 µg/mL | EC50 [15]: 15 µM | Activity (Mus musculus [11]): -71% | Activity (Rattus norvegicus [12]): 51%
